According to ChEMBL document CHEMBL1124503, “The role of position 4 in angiotensin II antagonism: a structure-activity study” (J Med Chem, 1989):
*1 amine or outer side, *2 acyl side, *3 side chain or, on linkers, in order; H or OH if unused. Where a SMILES comes first, the peptide text is derived from it. [ ]: non-standard residue; d: D form. Phe(4-SO2NH2) = N[C@@H](Cc1ccc(S(N)(=O)=O)cc1)C(=O)O; Phe(4-NO2) = N[C@@H](Cc1ccc([N+](=O)[O-])cc1)C(=O)O; Phe(4-SO3H) = N[C@@H](Cc1ccc(S(=O)(=O)O)cc1)C(=O)O; X2 = CC(=O)NCSc1ccc(C[C@H](N[*:1])C(=O)[*:2])cc1; Phe(4-B(OH)2) = N[C@@H](Cc1ccc(B(O)O)cc1)C(=O)O; Phe(4-Cl) = N[C@@H](Cc1ccc(Cl)cc1)C(=O)O; X1 = O=C([C@H](Cc1ccc(S)cc1)N[*:1])[*:2]; Phe(4-NH2) = Nc1ccc(C[C@H](N)C(=O)O)cc1; Phe(4-F) = N[C@@H](Cc1ccc(F)cc1)C(=O)O; Sar = CNCC(=O)O

What was measured:
Rattus norvegicus [1] = assay: Residual ANG II-like antagonist activity, ID50 was measured in vivo, in the rat blood pressure assay; assay type: functional
[2] = tested on: Angiotensin II receptor (Oryctolagus cuniculus); assay: Angiotensin II-like agonist activity, measured in the in vitro rabbit aorta strip assay
[3] = biological target: Angiotensin II receptor (Rattus norvegicus) (UniProt P29089+P25095+P35351); assay: In vivo blood pressure increase produced by a 1 ug bolus i.v.; assay type: functional, organism-based
How it was run: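 Rat blood pressure assay (Regoli et al.); agonist activity read as the mmHg rise in blood pressure after a 1 μg intravenous bolus of compound.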

Oryctolagus cuniculus = organism: Oryctolagus cuniculus; assay: Antagonist activity pA2, was measured in the in vitro rabbit aorta strip assay; assay type: functional; conditions: read-out: pA2 (converted)
How it was run: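 Isolated rabbit aorta strip (method of Rioux et al.); pA2 against the ANG II dose-response curve, determined at low antagonist doses within the competitive-inhibition range.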

Rattus norvegicus [4] = organism: Rattus norvegicus; assay: Antagonist activity pA2, was measured in the in vitro rat uterus strip assay; assay type: functional; conditions: read-out: pA2 (converted)

| Compound | ID50 (Rattus norvegicus [1]) | Activity [2] | Blood pressure [3] | Kb (Oryctolagus cuniculus) | Kb (Rattus norvegicus [4]) |
| --- | --- | --- | --- | --- | --- |
| CC[C@H](C)[C@H](NC(=O)[C@H](Cc1ccc(O)cc1)NC(=O)[C@@H](NC(=O)[C@H](CCCN=C(N)N)NC(=O)CNC)C(C)C)C(=O)N[C@@H](Cc1c[nH]cn1)C(=O)N1CCC[C@H]1C(=O)N[C@H](Cc1ccc(O)cc1)C(=O)O | 20 ng min-1 rat-1 | 0% | 15 mmHg | 5.62 nM | – |
| CC[C@H](C)[C@H](NC(=O)[C@H](Cc1ccccc1)NC(=O)[C@@H](NC(=O)[C@H](CCCN=C(N)N)NC(=O)CNC)C(C)C)C(=O)N[C@@H](Cc1c[nH]cn1)C(=O)N1CCC[C@H]1C(=O)N[C@@H](Cc1ccc(O)cc1)C(=O)O | 50 ng min-1 rat-1 | 0% | 5.5 mmHg | 31.6 nM | – |
| CC[C@H](C)[C@H](NC(=O)[C@H](Cc1ccc(O)cc1)NC(=O)[C@@H](NC(=O)[C@H](CCCN=C(N)N)NC(=O)CNC)C(C)C)C(=O)N[C@@H](Cc1c[nH]cn1)C(=O)N1CCC[C@H]1C(=O)N[C@H](Cc1ccccc1)C(=O)O | 12.5 ng min-1 rat-1 | – | 10 mmHg | 1 nM | – |
| CC[C@H](C)[C@H](NC(=O)[C@H](Cc1ccc(OC)cc1)NC(=O)[C@@H](NC(=O)[C@H](CCCN=C(N)N)NC(=O)CNC)C(C)C)C(=O)N[C@@H](Cc1c[nH]cn1)C(=O)N1CCC[C@H]1C(=O)N[C@@H](Cc1ccccc1)C(=O)O | 250 ng min-1 rat-1 | 0% | 20 mmHg | 79.4 nM | – |
| CC[C@H](C)[C@H](NC(=O)[C@@H]1CCCN1C(=O)[C@H](Cc1c[nH]cn1)NC(=O)[C@@H](NC(=O)[C@H](Cc1ccc(OC)cc1)NC(=O)[C@@H](NC(=O)[C@H](CCCN=C(N)N)NC(=O)CNC)C(C)C)[C@@H](C)CC)C(=O)O | 100 ng min-1 rat-1 | 0% | 3 mmHg | 79.4 nM | – |
| CCOc1ccc(C[C@H](NC(=O)[C@@H](NC(=O)[C@H](CCCN=C(N)N)NC(=O)CNC)C(C)C)C(=O)N[C@H](C(=O)N[C@@H](Cc2c[nH]cn2)C(=O)N2CCC[C@H]2C(=O)N[C@H](C(=O)O)[C@@H](C)CC)[C@@H](C)CC)cc1 | >1000 ng min-1 rat-1 | 0% | 5 mmHg | > 1000 nM | – |
| CC[C@H](C)[C@H](NC(=O)[C@@H]1CCCN1C(=O)[C@H](Cc1c[nH]cn1)NC(=O)[C@@H](NC(=O)[C@H](Cc1ccc(O)cc1)NC(=O)[C@@H](NC(=O)[C@H](CCCN=C(N)N)NC(=O)[C@@H](N)CC(=O)O)C(C)C)[C@@H](C)CC)C(=O)O | – | – | – | – | 5.01 nM |
| CCOc1ccc(C[C@H](NC(=O)[C@@H](NC(=O)[C@H](CCCN=C(N)N)NC(=O)CNC)C(C)C)C(=O)N[C@H](C(=O)N[C@@H](Cc2c[nH]cn2)C(=O)N2CCC[C@H]2C(=O)N[C@@H](Cc2ccccc2)C(=O)O)[C@@H](C)CC)cc1 | 150 ng min-1 rat-1 | 0.1% | 2.5 mmHg | – | > 1000 nM |
| CC[C@H](C)[C@H](NC(=O)[C@H](Cc1ccc(F)cc1)NC(=O)[C@@H](NC(=O)[C@H](CCCN=C(N)N)NC(=O)CNC)C(C)C)C(=O)N[C@@H](Cc1c[nH]cn1)C(=O)N1CCC[C@H]1C(=O)N[C@H](Cc1ccccc1)C(=O)O | 50 ng min-1 rat-1 | 0% | 10 mmHg | 141 nM | – |
| CC[C@H](C)[C@H](NC(=O)[C@H](Cc1ccc(F)cc1)NC(=O)[C@@H](NC(=O)[C@H](CCCN=C(N)N)NC(=O)CNC)C(C)C)C(=O)N[C@@H](Cc1c[nH]cn1)C(=O)N1CCC[C@H]1C(=O)N[C@@H](Cc1ccccc1)C(=O)O | 150 ng min-1 rat-1 | 0% | 22 mmHg | 31.6 nM | – |
| CC[C@H](C)[C@H](NC(=O)[C@H](Cc1ccccc1)NC(=O)[C@@H](NC(=O)[C@H](CCCN=C(N)N)NC(=O)CNC)C(C)C)C(=O)N[C@@H](Cc1c[nH]cn1)C(=O)N1CCC[C@H]1C(=O)N[C@H](Cc1ccc(O)cc1)C(=O)O | 30 ng min-1 rat-1 | 0% | 5 mmHg | 100 nM | – |
| CC[C@H](C)[C@H](NC(=O)[C@H](Cc1ccc(O)cc1)NC(=O)[C@@H](NC(=O)[C@H](CCCN=C(N)N)NC(=O)CNC)C(C)C)C(=O)N[C@@H](Cc1c[nH]cn1)C(=O)N1CCC[C@H]1C(=O)N[C@@H](Cc1ccccc1)C(=O)O | – | – | 50 mmHg | – | – |
| CC[C@H](C)[C@H](NC(=O)[C@H](Cc1ccc(F)cc1)NC(=O)[C@@H](NC(=O)[C@H](CCCN=C(N)N)NC(=O)[C@@H](N)CC(=O)O)C(C)C)C(=O)N[C@@H](Cc1c[nH]cn1)C(=O)N1CCC[C@H]1C(=O)N[C@@H](Cc1ccccc1)C(=O)O (H-DRV[Phe(4-F)]IHPF-OH) | – | – | – | – | 501 nM |
| CC[C@H](C)[C@H](NC(=O)[C@H](Cc1ccccc1)NC(=O)[C@@H](NC(=O)[C@H](CCCN=C(N)N)NC(=O)CNC)C(C)C)C(=O)N[C@@H](Cc1c[nH]cn1)C(=O)N1CCC[C@H]1C(=O)N[C@@H](Cc1ccccc1)C(=O)O (H-[Sar]RVFIHPF-OH) | – | 22% | – | 12.6 nM | – |
| CC[C@H](C)[C@H](NC(=O)[C@@H]1CCCN1C(=O)[C@H](Cc1c[nH]cn1)NC(=O)[C@@H](NC(=O)[C@H](Cc1ccccc1)NC(=O)[C@@H](NC(=O)[C@H](CCCN=C(N)N)NC(=O)CNC)C(C)C)[C@@H](C)CC)C(=O)O (H-[Sar]RVFIHPI-OH) | 80 ng min-1 rat-1 | 0% | 2.7 mmHg | 3.16 nM | – |
| CC[C@H](C)[C@H](NC(=O)[C@H](Cc1ccc(B(O)O)cc1)NC(=O)[C@@H](NC(=O)[C@H](CCCN=C(N)N)NC(=O)CNC)C(C)C)C(=O)N[C@@H](Cc1c[nH]cn1)C(=O)N1CCC[C@H]1C(=O)N[C@@H](Cc1ccccc1)C(=O)O (H-[Sar]RV[Phe(4-B(OH)2)]IHPF-OH) | – | 10% | – | – | – |
| CC[C@H](C)[C@H](NC(=O)[C@@H]1CCCN1C(=O)[C@H](Cc1c[nH]cn1)NC(=O)[C@@H](NC(=O)[C@H](Cc1ccc(B(O)O)cc1)NC(=O)[C@@H](NC(=O)[C@H](CCCN=C(N)N)NC(=O)CNC)C(C)C)[C@@H](C)CC)C(=O)O (H-[Sar]RV[Phe(4-B(OH)2)]IHPI-OH) | 500 ng min-1 rat-1 | 0% | 0 mmHg | 2000 nM | – |
| CC[C@H](C)[C@H](NC(=O)[C@H](Cc1ccc(Cl)cc1)NC(=O)[C@@H](NC(=O)[C@H](CCCN=C(N)N)NC(=O)CNC)C(C)C)C(=O)N[C@@H](Cc1c[nH]cn1)C(=O)N1CCC[C@H]1C(=O)N[C@@H](Cc1ccccc1)C(=O)O (H-[Sar]RV[Phe(4-Cl)]IHPF-OH) | 30 ng min-1 rat-1 | 0% | 5.5 mmHg | 31.6 nM | – |
| CC[C@H](C)[C@H](NC(=O)[C@@H]1CCCN1C(=O)[C@H](Cc1c[nH]cn1)NC(=O)[C@@H](NC(=O)[C@H](Cc1ccc(Cl)cc1)NC(=O)[C@@H](NC(=O)[C@H](CCCN=C(N)N)NC(=O)CNC)C(C)C)[C@@H](C)CC)C(=O)O (H-[Sar]RV[Phe(4-Cl)]IHPI-OH) | 500 ng min-1 rat-1 | 0% | 2 mmHg | > 1000 nM | – |
| CC[C@H](C)[C@H](NC(=O)[C@@H]1CCCN1C(=O)[C@H](Cc1c[nH]cn1)NC(=O)[C@@H](NC(=O)[C@H](Cc1ccc(F)cc1)NC(=O)[C@@H](NC(=O)[C@H](CCCN=C(N)N)NC(=O)CNC)C(C)C)[C@@H](C)CC)C(=O)O (H-[Sar]RV[Phe(4-F)]IHPI-OH) | 750 ng min-1 rat-1 | 0% | 0 mmHg | 158 nM | – |
| CC[C@H](C)[C@H](NC(=O)[C@H](Cc1ccc(N)cc1)NC(=O)[C@@H](NC(=O)[C@H](CCCN=C(N)N)NC(=O)CNC)C(C)C)C(=O)N[C@@H](Cc1c[nH]cn1)C(=O)N1CCC[C@H]1C(=O)N[C@@H](Cc1ccccc1)C(=O)O (H-[Sar]RV[Phe(4-NH2)]IHPF-OH) | – | 15% | – | – | – |
| CC[C@H](C)[C@H](NC(=O)[C@@H]1CCCN1C(=O)[C@H](Cc1c[nH]cn1)NC(=O)[C@@H](NC(=O)[C@H](Cc1ccc([N+](=O)[O-])cc1)NC(=O)[C@@H](NC(=O)[C@H](CCCN=C(N)N)NC(=O)CNC)C(C)C)[C@@H](C)CC)C(=O)O (H-[Sar]RV[Phe(4-NO2)]IHPI-OH) | – | 0% | 5 mmHg | 79.4 nM | – |
| CC[C@H](C)[C@H](NC(=O)[C@H](Cc1ccc(S(N)(=O)=O)cc1)NC(=O)[C@@H](NC(=O)[C@H](CCCN=C(N)N)NC(=O)CNC)C(C)C)C(=O)N[C@@H](Cc1c[nH]cn1)C(=O)N1CCC[C@H]1C(=O)N[C@@H](Cc1ccccc1)C(=O)O (H-[Sar]RV[Phe(4-SO2NH2)]IHPF-OH) | – | 0.9% | – | – | – |
| CC[C@H](C)[C@H](NC(=O)[C@H](Cc1ccc(S(=O)(=O)O)cc1)NC(=O)[C@@H](NC(=O)[C@H](CCCN=C(N)N)NC(=O)CNC)C(C)C)C(=O)N[C@@H](Cc1c[nH]cn1)C(=O)N1CCC[C@H]1C(=O)N[C@@H](Cc1ccccc1)C(=O)O (H-[Sar]RV[Phe(4-SO3H)]IHPF-OH) | – | 0% | – | > 1000 nM | – |
| CC[C@H](C)[C@H](NC(=O)[C@H](Cc1ccc(S)cc1)NC(=O)[C@@H](NC(=O)[C@H](CCCN=C(N)N)NC(=O)CNC)C(C)C)C(=O)N[C@@H](Cc1c[nH]cn1)C(=O)N1CCC[C@H]1C(=O)N[C@@H](Cc1ccccc1)C(=O)O (H-[Sar]RV[X1]IHPF-OH) | – | 0.9% | – | > 1000 nM | – |
| CC[C@H](C)[C@H](NC(=O)[C@H](Cc1ccc(SCNC(C)=O)cc1)NC(=O)[C@@H](NC(=O)[C@H](CCCN=C(N)N)NC(=O)CNC)C(C)C)C(=O)N[C@@H](Cc1c[nH]cn1)C(=O)N1CCC[C@H]1C(=O)N[C@@H](Cc1ccccc1)C(=O)O (H-[Sar]RV[X2]IHPF-OH) | – | 9% | – | 8.13 nM | – |
| CC[C@H](C)[C@H](NC(=O)C1CCCN1C(=O)[C@H](Cc1c[nH]cn1)NC(=O)[C@@H](NC(=O)[C@H](Cc1ccc(O)cc1)NC(=O)[C@@H](NC(=O)[C@H](CCCN=C(N)N)NC(=O)CNC)C(C)C)[C@@H](C)CC)C(=O)O (single isomer, unassigned) | 10 ng min-1 rat-1 | – | 10 mmHg | 0.794 nM | – |
| H-DRVFIHPY-OH | – | – | – | – | 240 nM |
| H-DRVYIHPC-OH | – | – | – | – | 6.03 nM |
| H-DRVYIHPL-OH | – | < 0.1% | – | 1.66 nM | – |
